Assays:
human platelets [1] = test: Multiple electrode aggregometry; format: cell-based; settings: MEA, human blood; for effect on platelet aggregation induced by human plaque homogenate: plaque 833 µg/mL, AMD3465 100 nM, i[VREY]4 5 µM
mouse platelets [2] = test: i[VREY]4-biot binding to mouse platelets, flow cytometry; format: cell-based
[3] = i[VREY]4 pharmacokinetics, plasma ELISA; format: in vivo, C57BL/6J mice; settings: C57BL/6J, mouse, ip, 75 ug
In short: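 Biotinylated test compound (75 µg) was injected i.p. into mice. Plasma levels of the biotinylated peptide were measured by ELISA at several time points after injection. Data are means ± SD.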

[4] = target: CXCL12 on human platelets (Homo sapiens, UniProt P48061); test: Detection of CXCL12 on human platelets with anti-CXCL12 antibodies; format: cell-based; settings: human blood, CXCL12 0.1 µg/mL or collagen 1 µg/mL
human platelets [5] = test: i[VREY]4-biot binding and proximity ligation with CXCL12 on human platelets; format: cell-based; settings: flow cytometry, resting vs collagen-activated, n = 6
mouse platelets [6] = test: MEA in mouse blood activated with collagen; format: cell-based; settings: 1 µg/mL collagen, 5 µM i[VREY]4, n = 6-8
In short: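 Blood came from mice with megakaryocyte-lineage Cxcl12 deletion (Pf4-Cre × Cxcl12 fl/fl, Apoe-/- background) or from Cxcl12 wt/wt controls. It was mixed with 1 µg/mL collagen with or without 5 µM test compound, and aggregation was measured by multiple electrode aggregometry (Multiplate), n=6-8 mice. Data are means ± SD.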

CXCR4 = CXCR4 internalization on human platelets, flow cytometry; format: cell-based; settings: CXCL12 0.1 µg/mL, i[VREY]4 5 µM
In short: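 Human blood diluted 1:1 with PBS and treated with recombinant CXCL12 (0.1 µg/mL), collagen (1 µg/mL) and test compound (5 µM). Platelet-surface CXCR4 was stained with anti-CXCR4 clone 12G5 and measured by flow cytometry. Data are means ± SD of independent experiments, analysed by one-way ANOVA with Tukey's multiple comparison test.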

15N-labeled CXCL12 = 15N-labeled CXCL12 (Homo sapiens, UniProt P48061); test: 15N HSQC NMR titration of CXCL12 with i[VREY]4; format: binding; settings: 20 µM 15N-CXCL12, i[VREY]4 20, 40, 200 µM; 25 mM KPi pH 7.1; 25 °C
human platelets [7] = test: Platelet activation by PAC-1 and P-selectin staining, flow cytometry; format: cell-based; settings: human blood, remibrutinib 0.1 µM 30 minutes at 37°C, CXCL12 0.1 μg/mL, CRP-XL 0.01 μg/mL, n = 6
CXCL12 = CXCL12 (Homo sapiens, UniProt P48061); settings: read-out: KD of CXCL12 binding to CCL5; cited from earlier work

c1ccc(CNCc2ccc(CN3CCCNCCNCCCNCC3)cc2)nc1 [AMD3465, reference compound]
effect on platelet aggregation induced by human plaque homogenate (human platelets [1]): reduced

CC[C@H](C)[C@H](NC(=O)[C@H](Cc1ccc(O)cc1)NC(=O)[C@H](CCC(=O)O)NC(=O)[C@H](CCCNC(=N)N)NC(=O)[C@@H](NC(=O)[C@H](Cc1c[nH]c2ccccc12)NC(=O)[C@H](CCCCN)NC(=O)[C@H](CCCCN)NC(=O)[C@H](CCC(=O)O)NC(=O)CNC(=O)CON=C(C)CCCC(=O)NCCCC[C@@H]1NC(=O)[C@H](CCC(=O)O)NC(=O)[C@H](CCCCNC(=O)CCCC(C)=NOCC(=O)NCC(=O)N[C@@H](CCC(=O)O)C(=O)N[C@@H](CCCCN)C(=O)N[C@@H](CCCCN)C(=O)N[C@@H](Cc2c[nH]c3ccccc23)C(=O)N[C@H](C(=O)N[C@@H](CCCNC(=N)N)C(=O)N[C@@H](CCC(=O)O)C(=O)N[C@@H](Cc2ccc(O)cc2)C(=O)N[C@H](C(=O)N[C@@H](CC(N)=O)C(=O)N[C@@H](CO)C(=O)N[C@@H](CC(C)C)C(=O)N[C@@H](CCC(=O)O)C(=O)N[C@@H](CCSC)C(=O)N[C@@H](CO)C(=O)O)[C@@H](C)CC)C(C)C)NC(=O)[C@@H]2CCCN2C(=O)[C@H](CSC2CC(=O)N(CCCCCC(=O)NNC(=O)CCCC[C@@H]3SC[C@@H]4NC(=O)N[C@@H]43)C2=O)NC(=O)[C@H](CCCCNC(=O)CCCC(C)=NOCC(=O)NCC(=O)N[C@@H](CCC(=O)O)C(=O)N[C@@H](CCCCN)C(=O)N[C@@H](CCCCN)C(=O)N[C@@H](Cc2c[nH]c3ccccc23)C(=O)N[C@H](C(=O)N[C@@H](CCCNC(=N)N)C(=O)N[C@@H](CCC(=O)O)C(=O)N[C@@H](Cc2ccc(O)cc2)C(=O)N[C@H](C(=O)N[C@@H](CC(N)=O)C(=O)N[C@@H](CO)C(=O)N[C@@H](CC(C)C)C(=O)N[C@@H](CCC(=O)O)C(=O)N[C@@H](CCSC)C(=O)N[C@@H](CO)C(=O)O)[C@@H](C)CC)C(C)C)NC(=O)[C@H](CCCCN)NC(=O)[C@H](CCCCNC(=O)CCCC(C)=NOCC(=O)NCC(=O)N[C@@H](CCC(=O)O)C(=O)N[C@@H](CCCCN)C(=O)N[C@@H](CCCCN)C(=O)N[C@@H](Cc2c[nH]c3ccccc23)C(=O)N[C@H](C(=O)N[C@@H](CCCNC(=N)N)C(=O)N[C@@H](CCC(=O)O)C(=O)N[C@@H](Cc2ccc(O)cc2)C(=O)N[C@H](C(=O)N[C@@H](CC(N)=O)C(=O)N[C@@H](CO)C(=O)N[C@@H](CC(C)C)C(=O)N[C@@H](CCC(=O)O)C(=O)N[C@@H](CCSC)C(=O)N[C@@H](CO)C(=O)O)[C@@H](C)CC)C(C)C)NC(=O)[C@@H]2CCCN2C(=O)CNC1=O)C(C)C)C(=O)N[C@@H](CC(N)=O)C(=O)N[C@@H](CO)C(=O)N[C@@H](CC(C)C)C(=O)N[C@@H](CCC(=O)O)C(=O)N[C@@H](CCSC)C(=O)N[C@@H](CO)C(=O)O (some centres unmarked) [i[VREY]4-biot]
binding to the surface of unactivated mouse platelets (mouse platelets [2]; resting conditions, flow cytometry): No binding was observed | binding to the surface of mouse platelets, wild type vs CXCR4 knockout (mouse platelets [2]; resting or 10 µg/mL collagen, streptavidin-FITC flow cytometry, n = 3-5): required platelet activation and CXCR4 | Cmax [3]: 1970 ng/mL

CC[C@H](C)[C@H](NC(=O)[C@H](Cc1ccc(O)cc1)NC(=O)[C@H](CCC(=O)O)NC(=O)[C@H](CCCNC(=N)N)NC(=O)[C@@H](NC(=O)[C@H](Cc1c[nH]c2ccccc12)NC(=O)[C@H](CCCCN)NC(=O)[C@H](CCCCN)NC(=O)[C@H](CCC(=O)O)NC(=O)CNC(=O)CON=C(C)CCCC(=O)NCCCC[C@@H]1NC(=O)[C@H](CCC(=O)O)NC(=O)[C@H](CCCCNC(=O)CCCC(C)=NOCC(=O)NCC(=O)N[C@@H](CCC(=O)O)C(=O)N[C@@H](CCCCN)C(=O)N[C@@H](CCCCN)C(=O)N[C@@H](Cc2c[nH]c3ccccc23)C(=O)N[C@H](C(=O)N[C@@H](CCCNC(=N)N)C(=O)N[C@@H](CCC(=O)O)C(=O)N[C@@H](Cc2ccc(O)cc2)C(=O)N[C@H](C(=O)N[C@@H](CC(N)=O)C(=O)N[C@@H](CO)C(=O)N[C@@H](CC(C)C)C(=O)N[C@@H](CCC(=O)O)C(=O)N[C@@H](CCSC)C(=O)N[C@@H](CO)C(=O)O)[C@@H](C)CC)C(C)C)NC(=O)[C@@H]2CCCN2C(=O)[C@H](CSCC(N)=O)NC(=O)[C@H](CCCCNC(=O)CCCC(C)=NOCC(=O)NCC(=O)N[C@@H](CCC(=O)O)C(=O)N[C@@H](CCCCN)C(=O)N[C@@H](CCCCN)C(=O)N[C@@H](Cc2c[nH]c3ccccc23)C(=O)N[C@H](C(=O)N[C@@H](CCCNC(=N)N)C(=O)N[C@@H](CCC(=O)O)C(=O)N[C@@H](Cc2ccc(O)cc2)C(=O)N[C@H](C(=O)N[C@@H](CC(N)=O)C(=O)N[C@@H](CO)C(=O)N[C@@H](CC(C)C)C(=O)N[C@@H](CCC(=O)O)C(=O)N[C@@H](CCSC)C(=O)N[C@@H](CO)C(=O)O)[C@@H](C)CC)C(C)C)NC(=O)[C@H](CCCCN)NC(=O)[C@H](CCCCNC(=O)CCCC(C)=NOCC(=O)NCC(=O)N[C@@H](CCC(=O)O)C(=O)N[C@@H](CCCCN)C(=O)N[C@@H](CCCCN)C(=O)N[C@@H](Cc2c[nH]c3ccccc23)C(=O)N[C@H](C(=O)N[C@@H](CCCNC(=N)N)C(=O)N[C@@H](CCC(=O)O)C(=O)N[C@@H](Cc2ccc(O)cc2)C(=O)N[C@H](C(=O)N[C@@H](CC(N)=O)C(=O)N[C@@H](CO)C(=O)N[C@@H](CC(C)C)C(=O)N[C@@H](CCC(=O)O)C(=O)N[C@@H](CCSC)C(=O)N[C@@H](CO)C(=O)O)[C@@H](C)CC)C(C)C)NC(=O)[C@@H]2CCCN2C(=O)CNC1=O)C(C)C)C(=O)N[C@@H](CC(N)=O)C(=O)N[C@@H](CO)C(=O)N[C@@H](CC(C)C)C(=O)N[C@@H](CCC(=O)O)C(=O)N[C@@H](CCSC)C(=O)N[C@@H](CO)C(=O)O [i[VREY]4]
effect on platelet aggregation induced by human plaque homogenate (human platelets [1]): inhibited | effect on binding of anti-CXCL12 antibody clone #79018 to platelets ([4]; n = 8): diminished | effect on binding of anti-CXCL12 antibody K15C to platelets ([4]; n = 10): did not result in reduced binding of K15C | change of i[VREY]4 binding to human platelets on activation with collagen (human platelets [5]): increased | effect on collagen-induced platelet aggregation in blood from Cxcl12 wt/wt mice (mouse platelets [6]): diminished | effect on internalization of CXCR4 after CXCL12 exposure (CXCR4): could not be reversed | affinity of interaction with CXCL12 by HSQC NMR titration (15N-labeled CXCL12): in the micromolar range

C=CC(=O)N(C)CCOc1c(N)ncnc1-c1cc(F)cc(NC(=O)c2ccc(C3CC3)cc2F)c1C [remibrutinib]
effect on P-selectin expression and integrin αIIbβ3 activation by CRP-XL combined with CXCL12 (human platelets [7]): reversed

CCL5: recombinant human chemokine CCL5
Kd (CXCL12): 578 ± 61 nM

CXCL12: recombinant human chemokine CXCL12, platelet agonist
CXCL12 concentration that induced platelet aggregation (human platelets [1]; recombinant CXCL12 alone, n = 5-10): ≥ 100 ng/mL

— PMC11022931 (Blood, 2022)
